Article PMC4004768 (The Journal of antibiotics, 2013)

How the values were obtained:
[1] = tested on: B. subtilis ATCC 6633; experiment: propidium iodide uptake; format: cell-based, Bacillus subtilis; details: B. subtilis ATCC 6633, lower efficiency than nisin
[2] = tested on: B. subtilis ATCC6633; experiment: antimicrobial activity assay in liquid medium; format: cell-based, Bacillus subtilis
[3] = tested on: B. subtilis ATCC 6633; experiment: membrane potential by flow cytometry with DiOC2; format: cell-based, Bacillus subtilis; details: 0, 0.2, 2, 20 μM, triplicate flow cytometry
Outline: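 Flow cytometry on bacteria exposed to the test compound at 0, 0.2, 2 and 20 μM, with DiOC2 as the membrane-potential dye. The read-out is mean fluorescence intensity averaged over triplicate measurements. An alternative read-out is the ratio of fluorescence at 610 and 530 nm.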

[4] = cited from earlier work
[5] = specific activity against B. subtilis ATCC6633, liquid medium

With Geobacillin I the “efficiency in PI uptake relative to nisin” value [1] was “two-fold lower”, the “MIC relative to nisin” value ([2]; B. subtilis ATCC 6633, higher MIC compared to nisin) was “four-fold higher” and the IC50 [2, 5] was 560 ± 10 nM. The MIC [2, 5] was 1.0 µM, the “change in mean fluorescence intensity (MFI), DiOC2” value [3] was “significant decrease” and the “stability at physiological pH compared to nisin” value [4] was “higher stability”.
